# Published values from different studies.
# Protocols differ between the studies behind these lines.
# Target: Glycogen synthase kinase-3 beta (GSK3B, Homo sapiens, UniProt P49841)
SMILES,observed,action,method,tested at,quantity,value
COc1ccc(COc2ccc(Cc3cnc(N)nc3N)cc2OC)cc1,cell-free assay,,,0.5 µM,remaining signal,97.8%
CC(C)(O)[C@H]1CC[C@H](Nc2ccc3ncc(-c4cccc(C(F)(F)F)c4)n3n2)CC1,enzyme activity,inhibitor,,1 µM,remaining activity,81.6%
Nc1cccc(-c2cc3c(Oc4cccc(O)c4)ncnc3[nH]2)c1,cell-free assay,,,0.5 µM,remaining signal,48.1%
FC(F)c1nc2ccccc2n1-c1nc(N2CCOCC2)nc(N2CCOCC2)n1,enzyme activity,inhibitor,,10 µM,remaining activity,79%
CCN(CC)CCNC(=O)c1c(C)[nH]c(/C=C2\C(=O)Nc3ccc(Cl)cc32)c1C,enzyme activity,inhibitor,,0.5 µM,remaining activity,93.1%
COc1cccc(CNC(=O)c2nc3scc(COCc4ccc(C(=O)O)cc4)c3c(=O)[nH]2)c1,cell-free assay,,competition with immobilised ligand,1 µM,remaining binding,62.6%
COc1cc(Nc2cnc(C#N)c(O[C@H](C)CN(C)C)n2)ncc1-c1cnn(C)c1,enzyme activity,inhibitor,radiometric,10 µM,remaining activity,52%
Oc1cc2c(cc1O)C1c3ccc(O)c(O)c3OCC1(O)C2 (stereo not drawn),enzyme activity,inhibitor,ADP detection,100 µM,inhibition,50.5%
CC(C)(C)c1nc2c(s1)c1nc(N)ncc1c1ccc(NS(=O)(=O)c3c(F)cccc3F)c(F)c12,enzyme activity,inhibitor,radiometric,1 µM,remaining activity,91%
CCC(=O)N[C@H]1CC[C@@H](C(=O)N(C)c2ccc(-c3nc4ccccc4o3)cc2)C1,cell-free assay,,competition with immobilised ligand,1 µM,remaining binding,81%
O=C(O)c1cc(-c2ccc(F)cc2F)ccc1O,enzyme activity,inhibitor,ADP detection,100 µM,inhibition,38.6%
CCN(CC)c1ccc(C2=NNC(=O)CC2C)cc1[N+](=O)[O-] (stereo not drawn),enzyme activity,inhibitor,,10 µM,remaining activity,93%
Cc1cnc(C(=O)NCCc2ccc(S(=O)(=O)NC(=O)NC3CCCCC3)cc2)cn1,enzyme activity,inhibitor,ADP detection,100 µM,inhibition,45.4%
CN1CCN(c2cnc3c(C4CCN(C(=O)c5ccc(OC(F)(F)F)cc5N)CC4)ncnc3c2)CC1,cell-free assay,,competition with immobilised ligand,1 µM,remaining binding,100%
O=c1c2ccccc2[nH]c(=S)n1CCN1CCC(=C(c2ccc(F)cc2)c2ccc(F)cc2)CC1,enzyme activity,inhibitor,,0.5 µM,remaining activity,112%
C[C@H](c1ccc(F)cc1)N(Cc1cccc(C(=O)O)c1)C(=O)c1cnc2ccccc2c1,cell-free assay,,competition with immobilised ligand,1 µM,remaining binding,100%
Cc1cccc(C)c1NC(=O)c1ccccc1C(=O)O,enzyme activity,inhibitor,ADP detection,100 µM,inhibition,18.9%
FC(F)(F)Oc1cccc(-c2cnc3ccc(-c4ccncc4)nn23)c1,enzyme activity,inhibitor,radiometric,5 µM,activity vs control,98%
O=c1cccc(C=Cc2ccc3c(c2)OCO3)o1,enzyme activity,inhibitor,ADP detection,100 µM,inhibition,26.1%
O=C(O)[C@H]1[C@H](Cn2nnc3ccccc3c2=O)CC[C@@H]1C(=O)c1ccc(OCCC2CCOCC2)cc1,cell-free assay,,competition with immobilised ligand,1 µM,remaining binding,100%
Nc1[nH]nc2nc3ccccc3nc12,enzyme activity,inhibitor,,0.5 µM,remaining activity,99.7%
Cc1cc(NC(=O)c2cccc3cc(-c4cccc5[nH]nc(N)c45)ccc23)ccc1F,enzyme activity,inhibitor,,0.1 µM,activity vs control,85%
Cc1ccc(NC(=O)c2ccc(C)c(C(F)(F)F)c2)cc1C#Cc1nn(C2CCC(O)CC2)c2ncnc(N)c12 (stereo not drawn),cell-free assay,,,10 µM,remaining signal,26%
O=Nc1c(-c2c(O)[nH]c3ccccc23)[nH]c2ccccc12,cell-free assay,,,0.5 µM,remaining signal,27.3%
Cc1cc(-n2nc(Cc3cc(F)cc(C(F)(F)F)c3)nc2C)ccc1C(N)=O,cell-free assay,,competition with immobilised ligand,1 µM,remaining binding,98%
Cn1c(=O)n(-c2ccc(C(C)(C)C#N)cc2)c2c3cc(-c4cnc5ccccc5c4)ccc3ncc21,enzyme activity,inhibitor,,10 µM,remaining activity,76%
O=C1NC(=O)c2cc(Nc3ccc(F)cc3)c(Nc3ccc(F)cc3)cc21,cell-free assay,,,0.5 µM,remaining signal,89.2%
COc1ccc([C@H]2COc3c(ccc(O)c3OC)C2)c(OC)c1O,enzyme activity,inhibitor,ADP detection,100 µM,inhibition,15.7%
Cn1cc(Cl)c2c(Oc3c(F)cc(Nc4cc(Cl)nc(N)n4)cc3F)ccnc21,cell-free assay,,competition with immobilised ligand,0.1 µM,remaining binding,90%
Fc1ccc([C@@H]2CCNC[C@H]2COc2ccc3c(c2)OCO3)cc1,enzyme activity,inhibitor,ADP detection,100 µM,inhibition,0.9%
O=C(Nc1cnn(-c2csc(C(=O)NC3COC3)c2)c1)Nc1c(F)cccc1Cl,enzyme activity,inhibitor,,5 µM,remaining activity,95.7%
N#C[C@@H]1C[C@@H]2C[C@@H]2N1C(=O)[C@@H](N)C12CC3CC(CC(O)(C3)C1)C2,enzyme activity,inhibitor,ADP detection,100 µM,inhibition,8.2%
O=C(Nc1cnn(-c2csc(C(=O)NC3COC3)c2)c1)Nc1ccccc1Cl,enzyme activity,inhibitor,,5 µM,remaining activity,95%
Nc1nc(Nc2ccc(S(N)(=O)=O)cc2)nn1C(=O)c1c(F)cccc1F,cell-free assay,,,0.5 µM,remaining signal,22%
Nc1ncnc2c1ncn2[C@@H]1O[C@H](COP(=O)(O)OP(=O)(O)OP(=O)(O)O)[C@@H](O)[C@H]1O,enzyme activity,substrate,radiometric,,Km,9.3 µM
CCCOc1ccc([C@H]2[C@H](C(=O)O)[C@@H](c3ccc4c(c3)OCO4)CN2CC(=O)Nc2c(CC)cccc2CC)cc1,cell-free assay,,competition with immobilised ligand,1 µM,remaining binding,73%
